# Screening data as filed in PubChem BioAssay.
# In the library only some 1.3% were active in any assay of this set; here they are far more common.
# Rpn11 inh: inhibitors of human proteasome Rpn11 | human 26S proteasome, Ub4-pepOG fluorescence polarization; 20S core pre-blocked with epoxomicin | O00487 | inhibition, % at 20 µM | 360,000 tested, 0.59% active | AID 588493;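 active = inhibition at 20 µM, scaled to each plate's controls, above about 33%, limit read from the data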
# HNF4A DNA FP: change in binding of human HNF4 alpha to DNA. P41235. HNF4a-FITC DNA binding, fluorescence polarization, 1 h. activity change, % at 10 µM. 360,000 tested, 0.3% active. AID 1224865; in the data active = activity change above about 30%, passing the limit was not always enough
# XiGFP reactiv: reactivates the inactive X chromosome in mouse fibroblasts. 360,000 tested, 0.055% active. activation, % at 7.58 µM. AID 743238. XiGFP mouse fibroblasts, % GFP-positive cells imaging, 3 d; cells co-treated with 5-aza-dC sensitizer; scaled so ellipticine positive control = 100%;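 active = mean normalized replicate activation at least 10% and every replicate at or above 10%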;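 also: 0% = median of on-plate neutral control wells and 100% = ellipticine 6 µM median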
#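 System: XiGFP fibroblasts, SV40-immortalized. Medium: DMEM plus 5-aza-dC sensitizer. Doses: single point. Timing: 3 d treatment, 15 min room-temperature fixation. Control set: ellipticine 6 µM.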
# CSN inh: inhibitors of human CSN-mediated cullin deneddylation; AID 651999; Purified CSN, SCF-Nedd8-OG deneddylation, fluorescence polarization; 360,000 tested, 0.38% active; inhibition, % at 12.5 µM; Q92905;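 active = pattern-corrected inhibition above about 35%, with an unprinted fluorescence ratio check between 0.5 and 1.5, limit read from the data, passing the limit was not always enough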;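 also: 0% = enzyme with substrate and 100% = substrate without enzyme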
# Target sequence (Q92905 whole entry, looked up, one chain of several): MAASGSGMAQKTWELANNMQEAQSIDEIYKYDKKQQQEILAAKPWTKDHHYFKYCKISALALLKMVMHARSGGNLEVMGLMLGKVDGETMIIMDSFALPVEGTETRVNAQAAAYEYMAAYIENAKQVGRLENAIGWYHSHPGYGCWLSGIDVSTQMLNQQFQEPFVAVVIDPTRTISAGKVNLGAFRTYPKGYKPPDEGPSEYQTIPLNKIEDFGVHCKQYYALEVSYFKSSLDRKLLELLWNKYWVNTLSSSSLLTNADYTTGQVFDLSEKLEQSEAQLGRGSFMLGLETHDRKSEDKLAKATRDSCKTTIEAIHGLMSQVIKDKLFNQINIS
#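 Assay system: Purified human Csn5 enzyme expressed in HEK293T cells | Amount: Enzyme 0.24 nM | Measured by: Fluorescence polarization readout | Medium: Tris/NaCl/DTT buffer, pH 7.5 | Compound dosing: One concentration, 12.5 µM, 0.25% DMSO | Times: 90 min incubation of compound, enzyme and substrate at room temperature | Control set: no-enzyme wells high, enzyme-with-substrate wells low | Read-out: % inhibition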
# TPT1 inh: blocks Candida albicans tRNA 2'-phosphotransferase | recombinant caTPT1, FP RNA substrate dephosphorylation | inhibition, % at 5 µM | 300,000 tested, 0.81% active | AID 1962;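 active = inhibition above the mean of all tested compounds plus 3 SD, set per screening campaign, cut at about 24% in these data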;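 also: plate controls were DMSO alone for no effect and ferristatin control at 100 nM for full effect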
# aDG glyco act: increases alpha dystroglycan glycosylation | Pro5-aDG cells, alpha-DG glycosylation AlphaScreen (IIH6); 0% Pro5, 100% B10-LARGE cell signal | activation, % at 10 µM | 360,000 tested, 0.22% active | AID 624168;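 active = activation of at least 8% versus controls, or a plate z-score of at least 8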;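 also: Pro5 are CHO cells carrying HIG-tagged alpha-DG that lacks glycosylation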
# aDG conf: confirmation of alpha dystroglycan glycosylation activators | activation, % at 10 µM (by protocol) | AID 651671 | 600 tested, 17% active | Pro5-aDG cells, alpha-DG glycosylation, IIH6 AlphaLISA; scaled to LARGE-overexpressing B10 cells as 100% | shares compounds with aDG glyco act;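 active = activation of at least 7% in one or more replicates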;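 also: cells exposed to compound for two days before detection; 0% = DMSO-treated Pro5 cells and 100% = DMSO-treated B10-LARGE cells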
# * = called active by the depositor; x = no result given.
SMILES,Rpn11 inh,HNF4A DNA FP,XiGFP reactiv,CSN inh,TPT1 inh,aDG glyco act,aDG conf
COc1cc(-c2ccc(NC(=O)CN3CCC(C)CC3)c(OC)c2)ccc1NC(=O)CN1CCC(C)CC1,9.2,10.7,x,-0.7,x,18.3*,4.0*
Cn1c(SCc2cccc([N+](=O)[O-])c2)nc2ccccc2c1=O,-2.7,-0.5,-0.1,3.6,x,2.6*,0.2
CO[C@@H]1CN(C)C(=O)c2ccc(NS(=O)(=O)c3cccc(C)c3)cc2OC[C@H](C)NC[C@H]1C,x,x,-0.4,x,x,x,x
S=C(NCCC1=CCCCC1)Nc1ccc(Cl)cc1,-1.4,-1.6,0.4,5.6,-3.0,5.9*,0.3
C[C@H](CO)N1C[C@H](C)[C@@H](CN(C)C(=O)Nc2ccc3c(c2)OCO3)Oc2ccc(NS(=O)(=O)c3cn(C)cn3)cc2CC1=O,x,x,0.2,x,x,x,x
CCOc1ccc(C(=O)Nc2nc3ccccc3[nH]2)cc1OCC,-3.3,-1.8,0.2,-1.8,0.2,7.9*,1.1
Cc1ccccc1Cn1c(C)nc2ccccc21,-1.2,0.6,-0.2,3.3,-0.2,3.3*,1.8
COc1ccc(N2CCN(Cc3nc(N)nc(Nc4ccccc4OC)n3)CC2)cc1,8.2,-1.7,x,1.1,-2.2,12.0*,0.5
Cc1cccc(C)c1NC(=O)CSc1nc2[nH]c(=O)cc(O)c2s1,11.9,-1.6,0.0,2.5,x,18.5*,0.5
CC=Cc1ccc2n(c1=O)C[C@H]1[C@H](CO)[C@@H](C(=O)NCCCN(C)C)[C@@H]2N1C(=O)c1ccccc1F (mixture of isomers),x,x,0.7,x,x,x,x
Cc1cc(Br)ccc1OCCCCNC(C)(C)C,3.3,-0.9,x,4.2,0.0,4.3*,7.2*
Brc1ccc2ncnc(NCc3ccccc3)c2c1,-2.0,-0.9,x,1.9,3.1,8.2*,3.4*
COc1ccccc1CCNCc1ccc(OC)c(OCc2ccccc2)c1,6.9,3.7,x,1.0,-2.0,5.6*,1.7
O=C(C[C@@H]1C=C[C@@H](NS(=O)(=O)c2ccc(F)cc2)[C@H](CO)O1)N1CCC(Cc2ccccc2)CC1,x,x,0.1,x,x,x,x
COc1ccccc1C#Cc1ccc2c(c1)O[C@H](CN(C)Cc1ccccc1)[C@@H](C)CN([C@H](C)CO)S2(=O)=O,x,x,0.2,x,x,x,x
Cc1ccccc1S(=O)(=O)N1C[C@H](O)COC[C@H]2O[C@@H](CC(=O)NCc3ccccc3Cl)CC[C@@H]21,x,x,0.2,x,x,x,x
Cc1ccccc1NC(=S)NCCSc1ccc(Cl)cc1,4.9,1.7,-0.2,1.3,0.0,1.0,x
CCn1cc(C(=O)NCC(OC)OC)c(=O)c2cc(S(=O)(=O)N3CCOCC3)ccc21,-0.9,14.6,0.0,-0.2,1.0,7.6*,-0.3
CN(C)CCCNC(=O)C[C@@H]1CC[C@@H]2[C@H](COc3ccc(NS(C)(=O)=O)cc3C(=O)N2C)O1,x,x,-0.1,x,x,x,x
CCn1c(N)nc2c1c(=O)n(C)c(=O)n2C,-3.8,-0.8,0.0,1.8,0.2,0.1,x
O=C1c2ccccc2C(Nc2ccc(S(=O)(=O)N3CCOCC3)cc2)N1c1cccnc1 (stereo unspecified),0.1,3.3,-0.2,4.5,-0.9,10.2*,0.0
CCCCNc1ccc(C(CC(N)=O)NC(=O)Cc2cccc3ccccc23)cc1[N+](=O)[O-] (stereo unspecified),24.8,10.3,0.1,4.5,12.6,-0.1,x
COc1ccc(CCNc2ncnc3c2oc2ccccc23)cc1OC,-18.3,1.2,x,2.8,0.4,7.4*,1.2
COc1ccc2c3c(n(C)c2c1)[C@@H](CO)N(Cc1ccccc1)CC31CCN(S(=O)(=O)c2ccc(C)cc2)CC1,x,x,-0.1,x,x,x,x
Cc1cc(OC(C)C(=O)NCCN2CCOCC2)c2c(C)cc(=O)oc2c1 (stereo unspecified),2.3,-1.6,0.0,-1.2,0.2,8.3*,1.1
